# Source: the RNAGym collection of RNA variant scans (doi:10.1126/science.aae0568)
# This sample holds only a part of the variants without activity.
# B1: tRNA (parent)
# chain: GUUCCGUUGGCGUAAUGGUAACGCGUCUCCCUCCUAAGGAGAAGACUGCGGGUUCGAGUCCCGUACGGAACG
# Variants of: B1
# Assay: yeast fitness relative to wild type (ratio to wild type); higher = fitter; tRNA-Arg(CCU), competitive growth, 37 C, YPD
# In short: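 Amplicons of the tRNA-Arg(CCU) gene were sequenced, 100-nucleotide paired-end, from the start population and from each end population of a pooled yeast competition. The competition, in six parallel replicates, lasted 24 hours in YPD at 37°C. Fitness relative to wild type was calculated from changes in genotype frequencies. Genotypes had to have ≥ 100 starting reads, and estimates < 0.5 were set to 0.5.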
row,Variant,yeast fitness
1,C5G C60G A70C,0.509
2,C5G C55U C61A,0.605
3,C5G G9C A20U A21G C24G C27G A43G,≤ 0.5
4,C5G C31U C49G C66U,≤ 0.5
5,C5G C27U G56A,0.619
6,C5G C62U C66G,0.641
7,C5G C27G C30U G51C C55A,≤ 0.5
8,C5G G10C G52A A69U,≤ 0.5
9,C5G G48C C49U U54G C66A,0.682
10,C5G G50A C55G A65C,0.551
11,C5G C34A A37U G44A G51A C55A A57U,≤ 0.5
12,C5G G10A C11G U16G C33G G58A A65G,≤ 0.5
13,C5G C27U C29G,≤ 0.5
14,C5G G18C G56C,≤ 0.5
15,C5G G6A G48A,≤ 0.5
16,C5G C34U G44C U47G,≤ 0.5
17,C5G C55U A65C A70U,≤ 0.5
18,C5G C27G C29U C31U A45G C49A C66U,≤ 0.5
19,C5G C31A A37C G48A G58C,0.565
20,C5G C33A A57G,0.59
21,C5G C61A,0.651
22,C5G C61U,0.736
23,C5G C61G,0.63
24,C5G C34A A37U G44A G51A C55A,0.654

row,Variant,yeast fitness
1,C5G C29U A37G C66U,0.536
2,C5G G17C G38C G52A,≤ 0.5
3,C5G G10C A15C C34U C55A,≤ 0.5
4,C5G C31U A36C G38A G56A A70U,≤ 0.5
5,C5G C27G,0.81
6,C5G C61U A70G,0.707
7,C5G C55G U59C C60U G67U,≤ 0.5
8,C5G G18C C31A,≤ 0.5
9,C5G G38C U47G C62U,≤ 0.5
10,C5G G18A A20U C55G,≤ 0.5
11,C5G G23C C33U A43C,≤ 0.5
12,C5G G23A G44C G67U,0.589
13,C5G G6A C29U C33G G38A G67U,≤ 0.5
14,C5G G48C G56A,0.544
15,C5G G39A U47G C49G C66U A69C,0.57
16,C5G C55G A70U,≤ 0.5
17,C5G C34G U47A C62A G63A,≤ 0.5
18,C5G C29G A36U,≤ 0.5
19,C5G G25A C46U G50C C66U,≤ 0.5
20,C5G C46G C49U,0.646
21,C5G G41C U54A,≤ 0.5
22,C5G C61A G67A,0.529
23,C5G G9C,0.696
24,C5G C29G G52A G67A,≤ 0.5

row,Variant,yeast fitness
1,C5G G52A,0.806
2,C5G G25A C61U,0.716
3,C5G G51A G52A,≤ 0.5
4,C5G G12A C46U G52C,0.61
5,C5G G9A C27G C61U,≤ 0.5
6,C5G G9C G56C,≤ 0.5
7,C5G C27G C34G,≤ 0.5
8,C5G C61U A65U,0.557
9,C5G C30A A42C,≤ 0.5
10,C5G G25A U47C,0.781
11,C5G C27U C34U G56C,0.646
12,C5G C30A A36G U64C,≤ 0.5
13,C5G G44C G67U,1.02
14,C5G G6C C46A,≤ 0.5
15,C5G G18A G25A C61A,≤ 0.5
16,C5G C27U G63A,≤ 0.5
17,C5G G23A A69C,≤ 0.5
18,C5G G18A C55A C61U,≤ 0.5
19,C5G C29U G39A,0.671
20,C5G C34U U35C,0.545
21,C5G G9A A20G,0.553
22,C5G G25A C34G A42U G50C U54C A70C,≤ 0.5
23,C5G C27A C31A A42C,≤ 0.5
24,C5G G12A A36U A42U U59C,≤ 0.5

row,Variant,yeast fitness
1,C5G C30G G67C,0.543
2,C5G G38C G68A,≤ 0.5
3,C5G C27G A45C,≤ 0.5
4,C5G G25A C46U G50C,0.593
5,C5G C29U A43C U54G C60G C62U,≤ 0.5
6,C5G C27U C31A U35C C55G C66U A70C,≤ 0.5
7,C5G C31U A36C G38A U54A,≤ 0.5
8,C5G C49U U59G,0.579
9,C5G G17C C62U A65C,0.52
10,C5G G23A,0.668
11,C5G C29A G56A,0.615
12,C5G G6C C33A A40U A70C,≤ 0.5
13,C5G G18C C62A,≤ 0.5
14,C5G G50C G51C G56A,≤ 0.5
15,C5G C49U G58C,0.622
16,C5G C30U C31G C61A A69U,≤ 0.5
17,C5G G44C,0.688
18,C5G C31U G63A,0.683
19,C5G G10C U19G A45C G51A,≤ 0.5
20,C5G G10C C30U G39C C55G,≤ 0.5
21,C5G G9U A21C U54A A57G,≤ 0.5
22,C5G G39C,0.675
23,C5G C46U G51A U54G,0.571
24,C5G C29U A70C,0.527

row,Variant,yeast fitness
1,C5G C31G C46A G63C A65U,≤ 0.5
2,C5G G51U C55G A65C,≤ 0.5
3,C5G G25C A37G,0.504
4,C5G G25C G56A,0.62
5,C5G C33U A57G,≤ 0.5
6,C5G C30U U32A C61G,≤ 0.5
7,C5G G6A G25A,0.675
8,C5G G10C A37U G38A,≤ 0.5
9,C5G G10A G52A A70G,0.564
10,C5G G44C U64C,0.586
11,C5G G41C C49U,0.543
12,C5G C27G A43G,≤ 0.5
13,C5G C34G C62A G63A,≤ 0.5
14,C5G C31A G67C,0.62
15,C5G C27U C61G,≤ 0.5
16,C5G C66G G68C,≤ 0.5
17,C5G G17C A20C A21U C27U C33G,≤ 0.5
18,C5G G17C C49U C61A,≤ 0.5
19,C5G G9C C33G A45G C55G G56C,≤ 0.5
20,C5G C27U G67A,0.524
21,C5G C49U G63C,≤ 0.5
22,C5G G10C C29A U32A C46G A57C,≤ 0.5
23,C5G C62G,0.791
24,C5G G9C A42G U54C,0.641

row,Variant,yeast fitness
1,C5G G25C U47C,0.545
2,C5G C62U A69C,0.708
3,C5G C30U C34U A37U G68C,≤ 0.5
4,C5G G44C C62U C66U A69C,0.515
5,C5G G48C G67C,0.573
6,C5G C27U A36U C60G,≤ 0.5
7,C5G C46G A65C,0.668
8,C5G G9C A42G C49U U54C,0.533
9,C5G G17A G18A A57C,0.554
10,C5G G44C C49G A69U,≤ 0.5
11,C5G C29G A65G,0.565
12,C5G G25A U59G,0.631
13,C5G C34U A70U,≤ 0.5
14,C5G G10C C31U A70G,≤ 0.5
15,C5G G9C A21G,0.531
16,C5G G6C A37G G51C A57G,≤ 0.5
17,C5G G10C C22A U32C,≤ 0.5
18,C5G G18A A42C A45C,≤ 0.5
19,C5G G18C C61U A65C,≤ 0.5
20,C5G G23A A45U G52C,0.626
21,C5G G6A U53G A57C,≤ 0.5
22,C5G C29A G48A,≤ 0.5
23,C5G G23A U54A,≤ 0.5
24,C5G G39A C46U G67A,≤ 0.5

row,Variant,yeast fitness
1,C5G C27U G51A C60G A70G,≤ 0.5
2,C5G G6C G67A,≤ 0.5
3,C5G G25C C29G A65U,≤ 0.5
4,C5G G17A C22U C46U C66U A70C,0.62
5,C5G C24U C61A A70C,≤ 0.5
6,C5G G17C A20C A21U C27U C33G G67A,0.595
7,C5G G9C C30G C66U,≤ 0.5
8,C5G C66U,0.74
9,C5G G25A A42C G68U,≤ 0.5
10,C5G C30U G44C,≤ 0.5
11,C5G G9A A65C,0.596
12,C5G G23C C31U A37C,≤ 0.5
13,C5G C46U C66A,0.524
14,C5G C29A U32G,≤ 0.5
15,C5G C30A A36G C61A,0.592
16,C5G C60U C62G,0.634
17,C5G C46U,0.88
18,C5G C46A,0.917
19,C5G C27G G44C U59A,≤ 0.5
20,C5G C27G A57C,≤ 0.5
21,C5G G10C U13G C31G U59A,≤ 0.5
22,C5G G12A G25A,0.783
23,C5G G10A C11G U16G C33G U47A C60A,≤ 0.5
